pEC50: −log10 of the molar value. Activity calls are given as the source filed them. The rule behind the calls is not given here.
Key:
[1] = Toxicity in 6 hrs post fertilized zebrafish embryo assessed as teratogenic effect by measuring malformation of eyes up to 50 uM up to 120 hrs post fertilization by inverted microscopic method; parameters: species or system Danio rerio; settings: in vivo
[2] = Toxicity in 6 hrs post fertilized zebrafish embryo assessed as teratogenic effect by measuring yolk edema up to 50 uM up to 120 hrs post fertilization by inverted microscopic method; parameters: species or system Danio rerio; settings: in vivo
[3] = Toxicity in 6 hrs post fertilized zebrafish embryo assessed as teratogenic effect by measuring growth retardation up to 50 uM up to 120 hrs post fertilization by inverted microscopic method; parameters: species or system Danio rerio; settings: in vivo
[4] = Toxicity in 6 hrs post fertilized zebrafish embryo assessed as teratogenic effect by measuring effect on heart beat frequency up to 50 uM up to 120 hrs post fertilization by inverted microscopic method; parameters: species or system Danio rerio; settings: in vivo
[5] = target: Cathepsin B (Homo sapiens) (UniProt P07858); experiment: Inhibition of cathepsin B activity in human HeLa cells at 10 uM after 12 hrs by magic red substrate based fluorescence assay; assay type: cell-based
In short: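 HeLa cells were exposed to compound for 12 h, then given the Magic Red cathepsin B peptide reporter, washed, and imaged at Ex/Em 590/630. Total intensity and average area of red fluorescence were scored by high-content analysis. Eight wells per point, about 3000 cells/well, mean ± SD, three independent experiments.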

[6] = Toxicity in 6 hrs post fertilized zebrafish embryo assessed as teratogenic effect by measuring effect on blood circulation up to 50 uM up to 120 hrs post fertilization by inverted microscopic method; parameters: species or system Danio rerio; settings: in vivo
Ebolavirus = experiment: Antiviral activity against Ebolavirus H. sapiens-wt/1995/Kikwit-9510621 infected in African green monkey Vero cells assessed as inhibition of viral infection pretreated for 2 hrs followed by viral infection and measured after 48 hrs by EboV GP immunostaining based high content imaging analysis; assay type: functional, organism-based; settings: Orthoebolavirus, H. sapiens-wt/1995/Kikwit-9510621, Vero
[7] = Toxicity in 6 hrs post fertilized zebrafish embryo assessed as teratogenic effect by measuring liver morphology and color up to 50 uM up to 120 hrs post fertilization by inverted microscopic method; assay type: tissue-based, Danio rerio; settings: in vivo
HeLa [8] = experiment: Induction of lysosomotropism in human HeLa cells infected with Ebolavirus assessed as increase in fluorescence intensity of acid compartments at 10 uM for 1 hr by Lysosensor DND189 staining based assay; assay type: functional, cell-based
In short: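 HeLa cells were pretreated 1 h with compound (Bafilomycin A1 at 0.01 μM as acidification control), then stained with LysoSensor DND 189 for 10 min and washed. Live imaging at Ex/Em 443/505 nm. Fluorescence intensity per area was quantified by image analysis. Eight wells per point, about 3000 cells/well, mean ± SD, three independent experiments.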

[9] = Hepatotoxicity in 6 hrs post fertilized transgenic l-fabp:EGFP zebrafish embryo assessed as change in liver area index up to 30 uM up to 120 hrs post fertilization by fluorescence assay; assay type: toxicity, Danio rerio; settings: in vivo
In short: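 Tg(l-fabp:EGFP) zebrafish embryos exposed from 6 hpf. At 120 hpf, liver area index (liver area/lateral body area) and liver fluorescence assessed by in vivo imaging.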

[10] = Hepatotoxicity in 72 hrs post fertilized transgenic l-fabp:EGFP zebrafish embryo assessed as change in liver fluorescence up to 80 uM up to 120 hrs post fertilization by fluorescence assay; assay type: toxicity, Danio rerio; settings: in vivo
In short: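 Transgenic Tg(l-fabp:EGFP) zebrafish with fluorescent liver, exposed to compound added at 72 hpf. Liver imaged in vivo at 120 hpf. Read-outs were liver fluorescence and liver area index (liver area divided by lateral body area).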

[11] = Toxicity in 6 hrs post fertilized zebrafish embryo assessed as teratogenic effect by measuring malformation of head up to 50 uM up to 120 hrs post fertilization by inverted microscopic method; assay type: tissue-based, Danio rerio; settings: in vivo
[12] = Toxicity in 6 hrs post fertilized zebrafish embryo assessed as teratogenic effect by measuring pericardial edema up to 50 uM up to 120 hrs post fertilization by inverted microscopic method; parameters: species or system Danio rerio; settings: in vivo
[13] = Toxicity in 6 hrs post fertilized zebrafish embryo assessed as tail detachment up to 50 uM up to 120 hrs post fertilization by inverted microscopic method; parameters: species or system Danio rerio; settings: in vivo
[14] = Toxicity in 6 hrs post fertilized zebrafish embryo assessed as teratogenic effect by measuring yolk absorption up to 50 uM up to 120 hrs post fertilization by inverted microscopic method; parameters: species or system Danio rerio; settings: in vivo
[15] = Toxicity in 6 hrs post fertilized zebrafish embryo assessed as teratogenic effect by measuring scoliosis up to 50 uM up to 120 hrs post fertilization by inverted microscopic method; parameters: species or system Danio rerio; settings: in vivo
[16] = Myelotoxicity in 6 hrs post fertilized transgenic mpx:GFP zebrafish embryo assessed as reduction in neutrophil occurrence at >= 80 uM measured at 72 hrs hrs post fertilization by fluorescence assay; parameters: species or system Danio rerio
HeLa [17] = experiment: Inhibition of lysosome fusion with autophagosome in human HeLa cells harboring GFP-LC3 assessed as increase in GFP-LC3-2 clustering at <50 uM after 6 hrs by Western blot analysis; assay type: functional, subcellular
In short: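 HeLa cells were exposed to compound for 6 h, then lysed and analysed by Western blot.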

[18] = Toxicity in 6 hrs post fertilized zebrafish embryo assessed as teratogenic effect by measuring malformation of tail up to 50 uM up to 120 hrs post fertilization by inverted microscopic method; assay type: tissue-based, Danio rerio; settings: in vivo
HeLa [19] = experiment: Induction of lysosomotropism in human HeLa cells infected with Ebolavirus assessed as increase in lysosome concentration in juxtanuclear region at 10 uM for 2 hrs by acridine orange staining based assay; assay type: functional, cell-based
In short: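 HeLa cells were pretreated with compound for 2 h, then given acridine orange for 30 min and washed. Red AO fluorescence in acidic compartments was imaged, and total intensity and average area were scored by high-content imaging. Eight wells per point, about 3000 cells/well, mean ± SD, representative of three independent experiments.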

[20] = Toxicity in 6 hrs post fertilized zebrafish embryo assessed as teratogenic effect by measuring malformation of sacculi/otoliths up to 50 uM up to 120 hrs post fertilization by inverted microscopic method; parameters: species or system Danio rerio; settings: in vivo
Zaire ebolavirus = experiment: Antiviral activity against VSV pseudotyped Ebolavirus Mayinga expressing GFP infected in human HeLa cells assessed as inhibition of viral infection at 10 uM pre-incubated for 2 hrs followed by viral infection and measured after 8 hrs by cell mask deep red staining based assay; assay type: functional, organism-based; settings: 1976
In short: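 HeLa cells pretreated 2 h with compound, then infected with rVSV-EBOV-GP-GFP (8 h) or VSV-GFP (6 h), and stained with Cell Mask Deep Red. Relative inhibition = 1 minus (% GFP-expressing cells normalised to mock). Mean ± SD of three replicates, representative of three independent experiments.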

[21] = Toxicity in 6 hrs post fertilized zebrafish embryo assessed as teratogenic effect by measuring malformation of notochord up to 50 uM up to 120 hrs post fertilization by inverted microscopic method; assay type: tissue-based, Danio rerio; settings: in vivo

## CCN(CC)CCCC(C)Nc1ccnc2cc(Cl)ccc12 (stereo not drawn) [CHLOROQUINE]
[1]
  Activity: Non-Toxic
[2]
  Activity: Non-Toxic
[3]
  Activity: Non-Toxic
[4]
  Activity: Non-Toxic
[5]
  inhibition: inactive
[6]
  Activity: Non-Toxic
Ebolavirus
  pEC50: 4.80
[7]
  Activity: Non-Toxic
HeLa [8]
  Activity: inactive
[9]
  Activity: Toxic
[10]
  Activity: Toxic
[11]
  Activity: Non-Toxic
[12]
  Activity: Non-Toxic
[13]
  Activity: Non-Toxic
[14]
  Activity: Non-Toxic
[15]
  Activity: Non-Toxic
[16]
  Activity: Toxic
HeLa [17]
  inhibition: inactive
[18]
  Activity: Non-Toxic
HeLa [19]
  Activity: Active
[20]
  Activity: Non-Toxic
Zaire ebolavirus
  Activity: Active
[21]
  Activity: Non-Toxic
